According to ChEMBL document CHEMBL1629539, “Configuration of the 5'-methyl group modulates the biophysical and biological properties of locked nucleic acid (LNA) oligonucleotides” (J Med Chem, 2010):
The source made the active and inactive calls. The rule behind the calls is not given here.

Experiments:
Mus musculus [1] = test: Reduction in PTEN mRNA expression in BALB/c mouse liver at 12 mg/kg, ip administered as single dose measured 72 hrs post dose; type: functional; conditions: route intraperitoneal
How it was run: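 Single ip injection at 12 or 60 mg/kg of phosphorothioate gapmer (14-base deoxy gap, two modified nucleotides per wing) against PTEN in Balb-c mice, n = 4/group. After sacrifice, liver PTEN mRNA reported as % down-regulation versus saline controls, and plasma ALT (IU/L) measured as the liver toxicity read-out.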

Mus musculus [2] = test: Hepatotoxicity in BALB/c mouse liver at 60 mg/kg, ip administered as single dose measured 72 hrs post dose
Mus musculus [3] = test: Hepatoprotective activity in BALB/c mouse assessed as at 23 mg/kg, ip assessed as reduction of plasma alanine amino transferase levels after 72 hrs post dose; type: functional, organism-based; parameters: dose 23 mg/kg
How it was run: (§1)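 Balb-c mice, 4 per group, one ip dose at 23 or 46 mg/kg of 14-mer fully phosphorothioate gapmer ASO targeting PTEN. Sacrifice 72 h after dosing. Liver PTEN mRNA quantified by quantitative RT-PCR, expressed as % down-regulation versus saline-treated animals. Plasma ALT (IU/L) measured after sacrifice.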

Mus musculus [4] = test: Hepatoprotective activity in BALB/c mouse assessed as at 46 mg/kg, ip assessed as reduction of plasma alanine amino transferase levels after 72 hrs post dose; type: functional, organism-based; parameters: dose 46 mg/kg; how it was run: as §1
Mus musculus [5] = test: Reduction in PTEN mRNA expression in ip dosed BALB/c mouse liver administered twice weekly for 3 weeks measured after 72 hrs post last dose; type: functional
How it was run: (§2)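 Balb-c mice (n = 4/group) dosed ip twice a week for 3 weeks at 0.5, 1.5, 4.5 and 15 mg/kg of PTEN-targeting 14-mer phosphorothioate gapmer. Sacrifice 72 h after last dose. Liver PTEN mRNA by quantitative RT-PCR as % versus saline, with ED50 derived from dose-response. Plasma ALT (IU/L) recorded. Spleen weight given as fold increase over saline group.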

Mus musculus [6] = test: Toxicity in BALB/c mouse assessed as increase in spleen weight at 1.5 mg/kg, ip administered twice weekly for 3 weeks measured after 72 hrs post last dose; type: organism-based; parameters: dose 1.5 mg/kg, route intraperitoneal; conditions: in vivo; how it was run: as §2
Mus musculus [7] = test: Toxicity in BALB/c mouse assessed as increase in spleen weight at 4.5 mg/kg, ip administered twice weekly for 3 weeks measured after 72 hrs post last dose; type: organism-based; parameters: dose 4.5 mg/kg, route intraperitoneal; conditions: in vivo; how it was run: as §2
Mus musculus [8] = test: Toxicity in BALB/c mouse assessed as increase in spleen weight at 15 mg/kg, ip administered twice weekly for 3 weeks measured after 72 hrs post last dose; type: organism-based; parameters: dose 15 mg/kg, route intraperitoneal; conditions: in vivo; how it was run: as §2

Q: What does the source list for `Cc1cn([C@@H]2O[C@@]3(CO)CO[C@@H]2[C@@H]3OP(O)(=S)OC[C@@]23CO[C@@H]([C@H](n4cc(C)c(=O)[nH]c4=O)O2)[C@@H]3OP(O)(=S)OC[C@@]23CO[C@@H]([C@H](n4cnc5c(=O)[nH]c(N)nc54)O2)[C@@H]3OP(O)(=S)OC[C@@]23CO[C@@H]([C@H](n4ccc(N)nc4=O)O2)[C@@H]3OP(O)(=S)OC[C@@]23CO[C@@H]([C@H](n4cc(C)c(=O)[nH]c4=O)O2)[C@@H]3OP(O)(=S)OC[C@@]23CO[C@@H]([C@H](n4cnc5ncnc(N)c54)O2)[C@@H]3OP(O)(=S)OC[C@@]23CO[C@@H]([C@H]([n+]4c[nH]c5nc(N)[nH]c(=O)c54)O2)[C@@H]3OP(O)(=S)OC[C@@]23CO[C@@H]([C@H](n4ccc(N)nc4=O)O2)[C@@H]3OP(O)(=S)OC[C@@]23CO[C@@H]([C@H](n4ccc(N)nc4=O)O2)[C@@H]3OP(O)(=S)OC[C@@]23CO[C@@H]([C@H](n4cc(C)c(=O)[nH]c4=O)O2)[C@@H]3OP(O)(=S)OC[C@@]23CO[C@@H]([C@H](n4ccc(N)nc4=O)O2)[C@@H]3OP(O)(=S)OC[C@@]23CO[C@@H]([C@H](n4cc(C)c(=O)[nH]c4=O)O2)[C@@H]3OP(O)(=S)OC[C@@]23CO[C@@H]([C@H]([n+]4c[nH]c5nc(N)[nH]c(=O)c54)O2)[C@@H]3OP(O)(=S)OC[C@@]23CO[C@@H]([C@H]([n+]4c[nH]c5nc(N)[nH]c(=O)c54)O2)[C@@H]3OP(O)(=S)OC[C@@]23CO[C@@H]([C@H](n4cnc5ncnc(N)c54)O2)[C@@H]3OP(O)(=S)OC[C@@]23CO[C@@H]([C@H](n4cc(C)c(=O)[nH]c4=O)O2)[C@@H]3OP(O)(=S)OC[C@@]23CO[C@@H]([C@H](n4cc(C)c(=O)[nH]c4=O)O2)[C@@H]3OP(O)(=S)OC[C@@]23CO[C@@H]([C@H](n4cc(C)c(=O)[nH]c4=O)O2)[C@@H]3O)c(=O)nc1N` (some centres undefined)?
A: inhibition in vivo at 12 mg/kg (Mus musculus [1]): 90%; Activity (Mus musculus [2]): Toxic

Q: For `Cc1cn([C@@H]2O[C@@]3(COP(O)(=S)O[C@@H]4[C@H]5OC[C@]4(CO)O[C@H]5n4cc(C)c(=O)[nH]c4=O)CO[C@@H]2[C@@H]3OP(O)(=S)OC[C@@]23CO[C@@H]([C@H](n4cnc5c(N)ncnc54)O2)[C@@H]3OP(O)(=S)OC[C@@]23CO[C@@H]([C@H](n4cc(C)c(=O)[nH]c4=O)O2)[C@@H]3OP(O)(=S)OC[C@@]23CO[C@@H]([C@H](n4cnc5nc(N)[nH]c(=O)c54)O2)[C@@H]3OP(O)(=S)OC[C@@]23CO[C@@H]([C@H](n4cnc5nc(N)[nH]c(=O)c54)O2)[C@@H]3OP(O)(=S)OC[C@@]23CO[C@@H]([C@H](N4CCC(N)=NC4=O)O2)[C@@H]3OP(O)(=S)OC[C@@]23CO[C@@H]([C@H](n4cc(C)c(=O)[nH]c4=O)O2)[C@@H]3OP(O)(=S)OC[C@@]23CO[C@@H]([C@H](n4cnc5nc(N)[nH]c(=O)c54)O2)[C@@H]3OP(O)(=S)OC[C@@]23CO[C@@H]([C@H](n4ccc(N)nc4=O)O2)[C@@H]3OP(O)(=S)OC[C@@]23CO[C@@H]([C@H](n4cnc5c(N)ncnc54)O2)[C@@H]3OP(O)(=S)OC[C@@]23CO[C@@H]([C@H](n4cnc5nc(N)[nH]c(=O)c54)O2)[C@@H]3OP(O)(=S)OC[C@@]23CO[C@@H]([C@H](n4cc(C)c(N)nc4=O)O2)[C@@H]3OP(O)(=S)OC[C@@]23CO[C@@H]([C@H](n4ccc(=O)[nH]c4=O)O2)[C@@H]3O)c(=O)nc1N` (some centres undefined), which Activity (Mus musculus [3]) is on record?
A: inactive

Q: And the Activity (Mus musculus [4])?
A: inactive

Q: And the ED50 (Mus musculus [5])?
A: 3.1 mg/kg

Q: What about the inhibition (Mus musculus [5]) of the same molecule?
A: Dose-dependent effect

Q: And the Activity (Mus musculus [6])?
A: Toxic

Q: And the Activity (Mus musculus [7])?
A: Toxic

Q: What about the Activity (Mus musculus [8]) of the same molecule?
A: Non-toxic
